TRPC6 act = mouse TRPC6 channel activation; 310,000 tested, 0.13% active; B-score at 10 µM; AID 2550; HEK293-TRPC6 membrane potential dye fluorescence; stronger effect = higher value; Q61143;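 active = B-score of the integrated fluorescence ratio above library mean plus 3 SD, and starting fluorescence ratio within library mean plus 5 SD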;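 note: higher score means more depolarization so channel activation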
Target sequence (Q61143 whole entry, looked up): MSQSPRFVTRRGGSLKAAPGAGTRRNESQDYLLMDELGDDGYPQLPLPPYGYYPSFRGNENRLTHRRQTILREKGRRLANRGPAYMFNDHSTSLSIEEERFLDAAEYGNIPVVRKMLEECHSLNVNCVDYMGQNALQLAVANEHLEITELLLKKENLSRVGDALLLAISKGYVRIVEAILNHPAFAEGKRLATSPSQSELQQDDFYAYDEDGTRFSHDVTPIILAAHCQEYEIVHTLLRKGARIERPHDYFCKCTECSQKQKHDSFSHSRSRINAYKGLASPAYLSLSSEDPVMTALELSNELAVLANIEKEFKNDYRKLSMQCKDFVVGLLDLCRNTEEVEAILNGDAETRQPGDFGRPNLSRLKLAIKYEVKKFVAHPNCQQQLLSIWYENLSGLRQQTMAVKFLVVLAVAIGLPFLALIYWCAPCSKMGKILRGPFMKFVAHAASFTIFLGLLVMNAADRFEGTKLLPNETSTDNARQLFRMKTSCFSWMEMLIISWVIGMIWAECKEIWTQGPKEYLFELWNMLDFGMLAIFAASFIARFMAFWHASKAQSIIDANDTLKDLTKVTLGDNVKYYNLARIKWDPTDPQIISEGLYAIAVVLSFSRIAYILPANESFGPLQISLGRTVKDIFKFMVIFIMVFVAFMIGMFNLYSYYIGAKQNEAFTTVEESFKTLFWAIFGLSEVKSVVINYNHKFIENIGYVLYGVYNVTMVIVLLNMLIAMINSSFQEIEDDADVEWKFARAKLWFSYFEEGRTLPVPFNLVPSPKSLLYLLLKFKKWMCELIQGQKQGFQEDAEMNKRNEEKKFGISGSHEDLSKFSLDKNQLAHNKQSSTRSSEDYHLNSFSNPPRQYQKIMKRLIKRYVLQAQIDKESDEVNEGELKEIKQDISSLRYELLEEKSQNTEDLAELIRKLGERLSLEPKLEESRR
TRPC6 inhibitor = inhibitors of mouse TRPC6 channel. 310,000 tested, 1.1% active. Q61143. AID 2553. HEK293-TRPC6, membrane potential dye, ACh-evoked depolarization; stronger effect = lower value. B-score at 10 µM;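 active = B-score under library mean minus 3 SD, initial fluorescence not abnormally high, positive integrated signal ratio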;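 note: B-score derived from integrated fluorescence ratio over the kinetic read; more negative B-score means stronger inhibition of depolarization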
TRPC4 agonist = TRPC4 (mouse) channel activation; Q9QUQ5; HEK293 TRPC4beta/mu-opioid, Fluo4 calcium fluorescence; stronger effect = higher value; B-score at 10 µM; 310,000 tested, 0.49% active; AID 2237;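 active = B-score above 5 SD of library B-scores, and initial fluorescence ratio not above library mean plus 5 SD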;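 note: positive B-score marks a calcium rise read as TRPC4 activation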
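Material: TRPC4beta and mu-opioid receptor HEK293 stable cells | Incubation: 45 min room-temperature Fluo4 loading, 110 s read | Detection: Kinetic Fluo4 calcium fluorescence | Measure: Integrated baseline-normalised fluorescence ratio, converted to per-well B score | Benchmarks: Low control buffer alone, high control maximal DAMGO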
TRPC4 PAM = allosterically enhances the mouse TRPC4 cation channel | Q9QUQ5 | HEK293 TRPC4beta/mu-opioid, DAMGO EC20, Fluo-4 Ca2+ flux; stronger effect = higher value | B-score at 10 µM | 310,000 tested, 0.42% active | AID 2227;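 active = B-score of calcium response area above 5 SD of library B-scores, with initial fluorescence ratio within 5 SD of library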;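 note: B-score of integrated fluorescence ratio over time as area under calcium response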
TRPC4 inh = TRPC4 (mouse) channel inhibition; AID 2247; Q9QUQ5; 300,000 tested, 0.39% active; HEK293 TRPC4beta/mu-opioid, DAMGO-evoked Fluo4 calcium flux; stronger effect = lower value; B-score at 10 µM;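 active = B-score over 3 SD under the library average, no early fluorescence shift, positive overall ratio signal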
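Assay system: TRPC4beta/mu-opioid receptor HEK293 cell line; compound dosing: single concentration per test compound; detection: Fluo4 Ca2+ flux fluorescence; evaluation: per-well B score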
TRPC4 spec 2 = second selectivity test of TRPC6 inhibitors: effect on mouse TRPC4 | shares compounds with TRPC6 inhibitor | HEK293 TRPC4/MOR, membrane potential dye fluorescence; channel activated by saturating DAMGO dose | inhibition, % at 10 µM | 920 tested, 42% active | AID 2776;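 active = compounds whose fluorescence signal differed from control wells by over 3 SD, either direction, in both duplicate plates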
TRPC4 spec = selectivity of TRPC6 inhibitors: effect on mouse TRPC4. shares compounds with TRPC6 inhibitor. HEK293 TRPC4/mu-opioid, membrane potential fluorescence. activity change, negative = inhibition, % at 10 µM. 920 tested, 61% active. AID 2777;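 active = rise or fall in signal beyond 3 SD of buffer-only wells in both replicate plates, either sign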;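 note: integrated kinetic ratio of fluorescence range over baseline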
HEK293 MPD ctr 2-1 = parental HEK293 nonspecific activity of TRPC6 inhibitors, second screen; parental HEK293 membrane potential dye fluorescence; maximal acetylcholine challenge after compound addition; 920 tested, 31% active; shares compounds with TRPC6 inhibitor; signal change vs control, % at 10 µM;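 active = membrane potential signal moving either way by over 3 SD of the maximum-effect control, in both duplicate plates, meaning non-specific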
HEK293 MPD ctr-1 = checks TRPC6 inhibitor effects in parental HEK293 cells. parental HEK293 membrane potential dye fluorescence. 920 tested, 60% active. shares compounds with TRPC6 inhibitor. membrane potential signal change, % at 10 µM. AID 2780;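 active = membrane potential signal shifting up or down by more than 3 SD of buffer-only wells, on both duplicate plates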
HEK293 MPD ctr-2 = parental HEK293 nonspecific activity of TRPC6 modulators; shares compounds with TRPC6 inhibitor; membrane potential dye fluorescence; membrane potential signal change, % at 10 µM; 2,400 tested, 51% active;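 active = membrane potential signal moves up or down beyond 5 SD from buffer-only wells, on both duplicate plates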
HEK293 MPD ctr 2-2 = second counter-screen for TRPC6 modulators: effect in parental HEK293 cells. shares compounds with TRPC6 inhibitor. membrane potential dye fluorescence; after compound, maximal acetylcholine stimulation. inhibition, % at 10 µM. 2,400 tested, 14% active. AID 488926;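 active = membrane potential signal drops by more than 5 SD from the mean control signal, in both duplicate plates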;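 note: plate controls were acetylcholine ECmax control wells for no effect and buffer only wells for full effect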
TRPC4 ctr mod = mouse TRPC4 off-target activity of TRPC6 modulators. AID 488927. shares compounds with TRPC6 inhibitor. HEK293 TRPC4/mu-opioid, membrane potential fluorescence. 2,400 tested, 69% active. percent change from control (negative = decrease, positive = increase), % at 10 µM;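 active = membrane potential signal moved up or down beyond 5 SD of buffer control wells, in both duplicate plates, actives on both sides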;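 note: plate controls were assay buffer wells for no effect and DAMGO maximal-effect wells for full effect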
TRPC4 ctr inh 2 = second selectivity test of TRPC6 modulators against mouse TRPC4. shares compounds with TRPC6 inhibitor. HEK293 TRPC4/mu-opioid, membrane potential dye fluorescence; stimulated with maximal-effect DAMGO. inhibition, % at 10 µM. 2,400 tested, 55% active. AID 488928;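 active = drop in membrane potential signal beyond 5 SD of the control wells in both duplicate plates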;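 note: TRPC4 counter screen for TRPC6 hits run under conditions tuned for TRPC6 not TRPC4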
TRPC6 block conf = mouse TRPC6 inhibitor confirmation; shares compounds with TRPC6 inhibitor; HEK293-TRPC6, membrane potential dye, ACh-evoked depolarization; inhibition, % at 10 µM; 3,300 tested, 43% active; AID 488960;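 active = fluorescence ratio falls more than 5 SD below the full-stimulation control mean, in both duplicate runs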;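 note: integrated fluorescence ratio of peak minus minimum over baseline after agonist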
TRPC6 act confirm = mouse TRPC6 activator confirmation; shares compounds with TRPC6 inhibitor; HEK293-TRPC6 membrane potential dye fluorescence, FDSS; activation, % at 10 µM; 2,800 tested, 11% active; AID 488961;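 active = ratio signal rise beyond 5 SD above unstimulated control wells' mean, seen in both duplicate runs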;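 note: plate controls were buffer EC0 wells for no effect and acetylcholine ECmax response for full effect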
* marks the source's active call; other numbers are inactive results; i = inactive; nt = no result shown; + = active, no number. In the library only some 2.3% were active in any assay of this set; here they are far more common.

SMILES | TRPC6 act | TRPC6 inhibitor | TRPC4 agonist | TRPC4 PAM | TRPC4 inh | HEK293 MPD ctr-2 | HEK293 MPD ctr 2-2 | TRPC4 ctr mod | TRPC4 ctr inh 2 | TRPC6 block conf | TRPC6 act confirm | others
COc1ccccc1NC(=S)N1CCCCCC1 | i | i | i | i | i | nt | nt | nt | nt | nt | nt
Cc1nc2ccccc2n1Cc1ccccc1 | i | i | i | i | i | nt | nt | nt | nt | nt | nt
CCC(C)n1c(/C=C/c2ccccc2)nc2ccccc21 (centres undefined) | i | -5.1* | i | i | i | 106%* | i | 16%* | i | i | i
C/C(=N\NC(=O)c1ccc(Cl)cc1)c1ccc2[nH]ccc2c1 | i | i | i | i | i | nt | nt | nt | nt | nt | nt
COC(=O)c1nn(-c2ccc(OC)cc2)ccc1=O | i | i | i | i | i | nt | nt | nt | nt | nt | nt
CC1CCN(S(=O)(=O)c2cnc(Cl)c(Br)c2)CC1 | i | -5.3* | i | i | i | i | i | i | i | 68%* | nt
Cc1ncoc1C(=O)NC1CCCc2c1cnn2-c1ccc(C(C)(C)C)cc1 (centres undefined) | i | i | i | i | i | nt | nt | nt | nt | nt | nt
CCC(C)(C)n1nnnc1C(c1ccc(F)cc1)N1CCN(C(=O)c2ccco2)CC1 (centres undefined) | i | -5.5* | i | i | i | 124%* | i | 28%* | 34%* | i | nt
Cc1cc(C)n2nc(C(=O)N/N=C/c3ccco3)nc2n1 | i | -6.6* | i | i | i | -275%* | i | -50%* | 32%* | i | i
O=C(CNC(=O)c1ccc2ccccc2c1)NCc1ccc(F)cc1 | i | i | i | i | i | nt | nt | nt | nt | nt | nt
Cc1ccc(C(C)C)cc1OCCCCN1CCCC1 | i | i | i | 26* | i | nt | nt | nt | nt | nt | nt
O=C(NCCc1ccccc1)C1CCCN1C(=O)Nc1ccc(Cl)cc1 (centres undefined) | i | i | i | i | i | nt | nt | nt | nt | nt | nt
Cn1c(C(=O)NCCN2CCOCC2)cc2c(=O)n3ccccc3nc21 | i | i | i | i | i | nt | nt | nt | nt | nt | nt
CCOC(=O)N1CCC(NC2CCCCCCC2)CC1 | i | -8.5* | i | i | i | nt | nt | nt | nt | i | nt | TRPC4 spec 2=i;TRPC4 spec=i;HEK293 MPD ctr 2-1=i;HEK293 MPD ctr-1=3.0%*
O=C(O)COc1ccccc1/C=N/NC(=O)CNC(=O)c1ccco1 | i | i | i | i | i | nt | nt | nt | nt | nt | nt
COCCn1c(CN2CCN(C(c3ccccc3)c3ccccc3)CC2)nc2c1c(=O)n(C)c(=O)n2C | i | i | i | i | i | nt | nt | nt | nt | nt | nt
COc1ccc(N2C(=O)CSC2c2cccc(F)c2)cc1 (centres undefined) | i | i | i | i | i | nt | nt | nt | nt | nt | nt
Cc1ccn2cc(-c3ccc(O)c(O)c3)nc2c1 | i | -5.3* | i | i | i | -120%* | i | -23%* | i | i | i
O=[N+]([O-])c1cccc(C(=Nc2cccc(Cl)c2)NO)c1 | i | -8.8* | i | i | i | nt | nt | nt | nt | i | i | TRPC4 spec 2=i;TRPC4 spec=i;HEK293 MPD ctr 2-1=i;HEK293 MPD ctr-1=i
COc1ccc(C(=O)NNC(=S)NC(=O)c2cccnc2)cc1 | i | i | i | i | i | nt | nt | nt | nt | nt | nt
Cc1cc(N2CCN(c3ccc(C(F)(F)F)cc3[N+](=O)[O-])CC2)c2ccccc2n1 | i | -6.3* | i | i | i | i | i | -12%* | 67%* | i | i
Cc1cccc(OCC(O)Cn2c(=N)n(Cc3ccccc3)c3ccccc32)c1 (centres undefined) | i | -5.7* | 55* | i | i | 145%* | i | 68%* | 112%* | 50%* | nt
CCOC(=O)c1c(N2C(=O)CC(Sc3ccccc3C(=O)O)C2=O)sc2c1CCCC2 (centres undefined) | 18* | i | i | i | i | 147%* | i | 8.0%* | i | i | 120%*
CC(C)c1c(C(=O)N/N=C/c2cccc3ccccc23)nnn1-c1nonc1N | i | i | i | i | i | nt | nt | nt | nt | nt | nt
Clc1ccc(-c2c[n+]3c(n2-c2ccccc2)SCC3)cc1 | i | i | i | i | i | nt | nt | nt | nt | nt | nt
COc1cc2c(cc1OC)C(c1cccc([N+](=O)[O-])c1)N(C(=O)CCC(=O)O)CC2 (centres undefined) | i | i | i | i | i | nt | nt | nt | nt | nt | nt
Cc1[nH]c2c(Cl)cccc2c(=O)c1CN1CCCCCC1 | i | -5.9* | i | i | i | -73%* | i | -18%* | i | i | i
NCCCC(=O)N1c2ccccc2Sc2ccccc21 | i | -6.9* | i | i | i | nt | nt | nt | nt | i | i | TRPC4 spec 2=i;TRPC4 spec=i;HEK293 MPD ctr 2-1=i;HEK293 MPD ctr-1=i
COc1ccc(CCNC(=O)CSc2nc3ccsc3c(=O)n2CC2CCC(C(=O)O)CC2)cc1OC (centres undefined) | i | i | i | i | i | nt | nt | nt | nt | nt | nt

Source: PubChem
